Source: ChEMBL document CHEMBL4689842, “EUbOPEN Chemogenomics Library wave 1” (2021)

Test system: U2OS
Assay: Multiplex assay against U2OS
Type: toxicity, cell-based
Settings: human
Outline: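 Live cells were stained at seeding with Hoechst33342, BioTracker Green Microtubule Cytoskeleton Dye, MitoTracker Red and Annexin V Alexa Fluor 680. Following compound addition, they were imaged on a CQ1 microscope at 37°C and 5% CO2 and gated by CellPathfinder machine learning into Hoechst high-intensity objects or normal cells, with normal cells split into healthy, pyknosed or fragmented nuclei and pyknosed cells into mitotic or apoptotic. Tubulin, mitochondrial-mass and membrane-permeability phenotypes are per cents of healthy-nucleus cells.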

[1] = 12 h, 1 µM, compound concentration 1 uM, replicate 1
[2] = 12 h, 1 µM, compound concentration 1 uM, replicate 2
[3] = 12 h, 10 µM, compound concentration 10 uM, replicate 1
[4] = 12 h, 10 µM, compound concentration 10 uM, replicate 2
[5] = 24 h, 1 µM, compound concentration 1 uM, replicate 1
[6] = 24 h, 1 µM, compound concentration 1 uM, replicate 2
[7] = 24 h, 10 µM, compound concentration 10 uM, replicate 1
[8] = 24 h, 10 µM, compound concentration 10 uM, replicate 2
[9] = 48 h, 1 µM, compound concentration 1 uM, replicate 1
[10] = 48 h, 1 µM, compound concentration 1 uM, replicate 2
[11] = 48 h, 10 µM, compound concentration 10 uM, replicate 1
[12] = 48 h, 10 µM, compound concentration 10 uM, replicate 2

Structure (SMILES): CC[C@H](C)C(=O)O[C@H]1C[C@@H](C)C=C2C=C[C@H](C)[C@H](CC[C@@H]3C[C@@H](O)CC(=O)O3)[C@H]21 [LOVASTATIN]
- Population Apoptotic (%) [1]: 21%
- Population Fragmented Nuclei (%) [1]: 13%
- Population Healthy Nuclei (%) [1]: 76%
- Population Hoechst High Intensity Objects (%) [1]: 12%
- Population Membrane Permeable-Phenotype (%) [1]: 7%
- Population Mitochondria Different-Phenotype (%) [1]: 5%
- Population Mitotic Cells (%) [1]: 78%
- Population Normal (%) [1]: 87%
- Population Pyknosed Nuclei (%) [1]: 9%
- Population Tubulin-Different-Phenotype (%) [1]: 13%
- Total Cell Count [1]: 140
- Population Apoptotic (%) [2]: 25%
- Population Fragmented Nuclei (%) [2]: 22%
- Population Healthy Nuclei (%) [2]: 68%
- Population Hoechst High Intensity Objects (%) [2]: 11%
- Population Membrane Permeable-Phenotype (%) [2]: 3%
- Population Mitochondria Different-Phenotype (%) [2]: 6%
- Population Mitotic Cells (%) [2]: 75%
- Population Normal (%) [2]: 88%
- Population Pyknosed Nuclei (%) [2]: 8%
- Population Tubulin-Different-Phenotype (%) [2]: 3%
- Total Cell Count [2]: 87
- Population Apoptotic (%) [3]: 31%
- Population Fragmented Nuclei (%) [3]: 20%
- Population Healthy Nuclei (%) [3]: 68%
- Population Hoechst High Intensity Objects (%) [3]: 10%
- Population Membrane Permeable-Phenotype (%) [3]: 9%
- Population Mitochondria Different-Phenotype (%) [3]: 14%
- Population Mitotic Cells (%) [3]: 68%
- Population Normal (%) [3]: 89%
- Population Pyknosed Nuclei (%) [3]: 11%
- Population Tubulin-Different-Phenotype (%) [3]: 12%
- Total Cell Count [3]: 163
- Population Apoptotic (%) [4]: 100%
- Population Fragmented Nuclei (%) [4]: 4%
- Population Healthy Nuclei (%) [4]: 90%
- Population Hoechst High Intensity Objects (%) [4]: 8%
- Population Membrane Permeable-Phenotype (%) [4]: 10%
- Population Mitochondria Different-Phenotype (%) [4]: 12%
- Population Mitotic Cells (%) [4]: 0%
- Population Normal (%) [4]: 91%
- Population Pyknosed Nuclei (%) [4]: 4%
- Population Tubulin-Different-Phenotype (%) [4]: 20%
- Total Cell Count [4]: 54
- Population Apoptotic (%) [5]: 18%
- Population Fragmented Nuclei (%) [5]: 6%
- Population Healthy Nuclei (%) [5]: 84%
- Population Hoechst High Intensity Objects (%) [5]: 7%
- Population Membrane Permeable-Phenotype (%) [5]: 6%
- Population Mitochondria Different-Phenotype (%) [5]: 8%
- Population Mitotic Cells (%) [5]: 81%
- Population Normal (%) [5]: 92%
- Population Pyknosed Nuclei (%) [5]: 8%
- Population Tubulin-Different-Phenotype (%) [5]: 14%
- Total Cell Count [5]: 144
- Population Apoptotic (%) [6]: 40%
- Population Fragmented Nuclei (%) [6]: 22%
- Population Healthy Nuclei (%) [6]: 70%
- Population Hoechst High Intensity Objects (%) [6]: 9%
- Population Membrane Permeable-Phenotype (%) [6]: 0%
- Population Mitochondria Different-Phenotype (%) [6]: 4%
- Population Mitotic Cells (%) [6]: 60%
- Population Normal (%) [6]: 90%
- Population Pyknosed Nuclei (%) [6]: 7%
- Population Tubulin-Different-Phenotype (%) [6]: 4%
- Total Cell Count [6]: 93
- Population Apoptotic (%) [7]: 25%
- Population Fragmented Nuclei (%) [7]: 13%
- Population Healthy Nuclei (%) [7]: 76%
- Population Hoechst High Intensity Objects (%) [7]: 6%
- Population Membrane Permeable-Phenotype (%) [7]: 8%
- Population Mitochondria Different-Phenotype (%) [7]: 7%
- Population Mitotic Cells (%) [7]: 75%
- Population Normal (%) [7]: 93%
- Population Pyknosed Nuclei (%) [7]: 9%
- Population Tubulin-Different-Phenotype (%) [7]: 9%
- Total Cell Count [7]: 204
- Population Apoptotic (%) [8]: 28%
- Population Fragmented Nuclei (%) [8]: 8%
- Population Healthy Nuclei (%) [8]: 79%
- Population Hoechst High Intensity Objects (%) [8]: 7%
- Population Mitochondria Different-Phenotype (%) [8]: 4%
- Population Mitotic Cells (%) [8]: 71%
- Population Normal (%) [8]: 92%
- Population Pyknosed Nuclei (%) [8]: 11%
- Population Tubulin-Different-Phenotype (%) [8]: 23%
- Total Cell Count [8]: 74
- Population Apoptotic (%) [9]: 41%
- Population Fragmented Nuclei (%) [9]: 4%
- Population Healthy Nuclei (%) [9]: 89%
- Population Hoechst High Intensity Objects (%) [9]: 3%
- Population Membrane Permeable-Phenotype (%) [9]: 4%
- Population Mitochondria Different-Phenotype (%) [9]: 8%
- Population Mitotic Cells (%) [9]: 58%
- Population Normal (%) [9]: 96%
- Population Pyknosed Nuclei (%) [9]: 5%
- Population Tubulin-Different-Phenotype (%) [9]: 11%
- Total Cell Count [9]: 129
- Population Apoptotic (%) [10]: 0%
- Population Fragmented Nuclei (%) [10]: 10%
- Population Healthy Nuclei (%) [10]: 87%
- Population Hoechst High Intensity Objects (%) [10]: 7%
- Population Membrane Permeable-Phenotype (%) [10]: 1%
- Population Mitochondria Different-Phenotype (%) [10]: 5%
- Population Mitotic Cells (%) [10]: 100%
- Population Normal (%) [10]: 92%
- Population Pyknosed Nuclei (%) [10]: 2%
- Population Tubulin-Different-Phenotype (%) [10]: 7%
- Total Cell Count [10]: 89
- Population Apoptotic (%) [11]: 40%
- Population Fragmented Nuclei (%) [11]: 12%
- Population Healthy Nuclei (%) [11]: 78%
- Population Hoechst High Intensity Objects (%) [11]: 4%
- Population Membrane Permeable-Phenotype (%) [11]: 3%
- Population Mitochondria Different-Phenotype (%) [11]: 5%
- Population Mitotic Cells (%) [11]: 60%
- Population Normal (%) [11]: 95%
- Population Pyknosed Nuclei (%) [11]: 8%
- Population Tubulin-Different-Phenotype (%) [11]: 4%
- Total Cell Count [11]: 300
- Population Apoptotic (%) [12]: 33%
- Population Fragmented Nuclei (%) [12]: 3%
- Population Healthy Nuclei (%) [12]: 89%
- Population Hoechst High Intensity Objects (%) [12]: 7%
- Population Membrane Permeable-Phenotype (%) [12]: 6%
- Population Mitochondria Different-Phenotype (%) [12]: 6%
- Population Mitotic Cells (%) [12]: 66%
- Population Normal (%) [12]: 92%
- Population Pyknosed Nuclei (%) [12]: 7%
- Population Tubulin-Different-Phenotype (%) [12]: 21%
- Total Cell Count [12]: 96
